Two compounds from publication PMC4310013 (Chemical Science, 2014) can be followed below.

Entries after “also recorded” stand apart in the source; their conditions may differ.

Data set [1] in a line: Pharmacokinetic studies in C57BL/6 mice. Format: in vivo. Conditions: male, C57BL/6, mouse, brain, intraperitoneal.
In data set [2] the test system is CK-p25 mice. The data set is described as follows: Context-dependent fear conditioning in CK-p25 mice. Format: in vivo, mouse. Particulars: 1 mg/kg i.p. daily for 10 days. The procedure, abridged: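 CK-p25 male mice induced at 3 months of age for 6 weeks for forebrain p25 expression; p25-lacking heterozygous littermates as controls. Test compound in 5% DMSO, then 30% Cremophor/65% saline, given i.p. daily for 10 days before behaviour; vehicle without compound. Training: 3 min habituation, two 2 s 0.8 mA shocks 30 s apart, 15 s more. Freezing scored on 3 min context re-exposure 24 h later. Mean ± SEM; ANOVA/Tukey or one-tailed t test.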

Data set [3] relates to hippocampal CA1 neurons of CK-p25 mice. The data set is described as follows: Immunohistochemistry of H4K12 acetylation in hippocampal CA1 neurons. Particulars: after 10 day treatment, compared to vehicle treated group. Format: in vivo, mouse. The procedure, abridged: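 Hippocampal tissue from CK-p25 mice given test compound or vehicle i.p. daily for 10 days. Coronal 40 μm slices were permeabilised in 0.1% Triton X-100, blocked, and incubated overnight with acetyl-histone antibody in 0.3% Triton X-100/10% FBS in PBS. Fluorescent secondary and Hoechst nuclear stain followed. Confocal images at identical settings. Mean signal in 20–40 non-apoptotic cells per condition was scored blind. Mean ± SEM.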

A short description of data set [4]: Brain tissue binding assay. Format: in vitro ADME.
Data set [5] concerns mouse forebrain primary neuronal cultures. The experiment in a line: Neuronal histone acetylation assay. Format: cell-based. Particulars: 10 μM, 24 h, relative to vehicle. The essentials: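 Primary mouse forebrain neurons were treated on culture day 13 for 24 h at 10 μM, then formaldehyde-fixed. They were stained with anti-AcH3K9 or anti-AcH4K12 and a green fluorescent secondary, and fluorescence was read by microcytometer. Read-out was the percentage of cells above a baseline threshold set in DMSO-treated cells. Two experiments in triplicate from separate dissections and cultures.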

Data set [6] concerns CK-p25 mice. The experiment in a line: Tolerability on daily dosing in CK-p25 mice. Format: in vivo, mouse. The procedure, abridged:
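Induced CK-p25 mice were given test compound i.p. daily for 10 days, dissolved in 5% DMSO then diluted in 30% Cremophor/65% physiological saline and prepared immediately before injection. Mortality and toxicity were noted over the treatment period.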

The test system of data set [7] is wild-type male C57BL/6 mice. The experiment in a line: Tolerability on daily dosing in wild-type mice. Conditions: 30 mg/kg daily for 10 consecutive days. Format: in vivo, mouse.

As to `CC(=O)NC1CCN(C(=O)Nc2cc(-c3cccs3)ccc2N)CC1` [BRD3227], the Kp in data set [1] is 0.01.

Broadly, the fraction unbound is the share of the substance not bound to proteins or other matrix. The low end stands for extensive binding, the high end for weak binding. In the case of `Nc1ccc(-c2ccncc2)cc1NC(=O)N1CCCC1` [BRD6688], the “contextual fear conditioning, freezing” value in the data set with CK-p25 mice [2] is reported as “rescued the memory defects; also recorded: restored the freezing response to normal levels”. Besides, the “H4K12 acetylation in hippocampal CA1 neurons” value in data set [3] is listed as “increased H4K12 acetylation”. Also, the fraction unbound in data set [4] is 0.54. Besides, in data set [5], the AcH3K9 acetylation change result was “significant increases” and the AcH4K12 acetylation change entry is given as “significant increases”. Further, the Kp in data set [1] was found to be 0.26. The toxicity entry in the data set on CK-p25 mice [6] (1 mg/kg, CK-p25 mice) is reported as “No toxicity was observed”. For the same compound, the mortality in the data set on CK-p25 mice [6] (10 mg/kg, over 10 day treatment, single study, unknown cause) was 5 out of 10. Moreover, in data set [7], the toxicity entry is “No toxicity was observed”.
